In ChEMBL document CHEMBL1158750, “Merosesquiterpenes from two sponges of the genus Dysidea” (2005) one finds GI50, TGI and CC50 data, which are given here for 4 compounds.

What all share (format): functional
What all share (conditions): for CC50: read-out: LC50 (the source's name)

For one assay, the system named is MDA-MB-231. As to the kind of experiment: Cytotoxicity against human MDA-MB-231 cells by SRB assay. The gist of the method: (§1)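 Human tumor cell line (A-549 lung carcinoma, HT-29 colon adenocarcinoma, MDA-MB-231 mammary gland adenocarcinoma) growth and viability measured by colorimetric sulforhodamine B (SRB) staining. Parameters derived were GI50 (50% growth inhibition), TGI (total growth inhibition) and LC50 (50% cell killing).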

The subject of another assay is A549. As to the kind of experiment: Cytotoxicity against human A549 cells by SRB assay. The gist of the method:
as §1

A further assay has as its system HT-29. The experiment in a line: Cytotoxicity against human HT-29 cells by SRB assay. The gist of the method:
as §1
In general terms: In SRB staining, fixed cells bind dye roughly in proportion to their protein.

As a reminder, the GI50 is the concentration giving 50% growth inhibition. Lower therefore signals more potent growth inhibition. As to `CC1(C)CCC[C@]2(C)[C@@H](Cc3cc(O)ccc3O)[C@](C)(O)CC[C@@H]12`, the GI50 is 27.7 µM in the assay on MDA-MB-231 and 17.4 µM with A549.

In the case of `C=C1CCC[C@H]2[C@](C)(Cc3cc(OC(C)=O)ccc3O)[C@@H](C)CC[C@]12C`, the GI50 was determined as 21 µM in the assay on MDA-MB-231 and 25.5 µM in the assay on A549.

In general, TGI refers to the concentration at which net growth stops. A lower TGI goes with more potent growth arrest. For the compound `CC(=O)Oc1ccc(O)c(C[C@H]2C(C)=CC[C@H]3C(C)(C)CCC[C@]23C)c1O`, in the assay on HT-29, halving of growth (GI50) required 11.3 µM, the TGI was 12.6 µM and the CC50 was determined as 14 µM. Moreover, in the assay with MDA-MB-231, it took 10.5 µM to inhibit growth by half (GI50), total growth inhibition (TGI) required 11 µM and the CC50 is 11.8 µM. Besides, in the assay with A549, the GI50 came out at 10.5 µM, net growth stopped (TGI) at 11 µM and the CC50 turned out to be 11.8 µM.

For the compound `CC1=CC[C@H]2C(C)(C)CCC[C@]2(C)[C@H]1C[C@H]1C(=O)C=C[C@@H]1O` [DYSIENONE], the GI50 came to 13.6 µM in the assay with HT-29, 15.2 µM in the assay on MDA-MB-231 and 12.9 µM in the assay with A549. For the same compound, the TGI was 14.2 µM in the assay with HT-29, 16.5 µM in the assay with MDA-MB-231 and 13.6 µM in the assay with A549. The CC50 in the assay on HT-29 is 15.2 µM; with MDA-MB-231, 17.9 µM; in the assay with A549 it was 14.2 µM.
